Source: ChEMBL document CHEMBL4513216, “Probing the Open Global Health Chemical Diversity Library for Multistage-Active Starting Points for Next-Generation Antimalarials” (ACS Infect Dis, 2020)

Assay: Toxicity liver stage against HepG2, at 10uM
Format: cell-based
Set-up: test concentration 10 uM, cell line HepG2-A16-CD81EGFP
Conditions: human, HepG2-A16-CD81EGFP cells; read-out: INHIBITION
Outline: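 Uninfected HepG2-A16-CD81EGFP cells, 3 × 10^3 per well, 1536-well, plated on prespotted compound at 10 μM final, parasite-free screening media added to match infected plates; puromycin 10 μM positive, DMSO 0.5% negative; run in parallel with 48 h PbLuc assay at 37 °C, 5% CO2; viability by CellTiter-Glo luminescence, normalized to controls.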

Compound | cytotoxicity at 10 µM
O=C(NCC(O)c1ccsc1)Nc1cccs1 (stereo unspecified) | -8.29%
O=C(Nc1nc2c(s1)CN(S(=O)(=O)C1CC1)CC2)C1CC1 | -0.849%
COc1ccc(C(=O)N2CCO[C@H]3[C@@H](OCC4CC4)CC[C@@H]32)cc1F | 19.1%
CCN1C(=O)CC(c2cccnc2)C12CCN(c1ncc(F)cn1)CC2 (stereo unspecified) | -8.59%
CCOC1CC2(CCN(c3cnccn3)CC2)c2ccccc21 (stereo unspecified) | 5.54%
CCOCc1cncc2c1CCN(S(=O)(=O)c1cccc(C)c1)C2 | 13.6%
O=S(=O)(C1CC1)N1CCc2ncnc(-c3ccc(F)cc3)c2CC1 | -66.5%
Cc1ccc(C(=O)N2C[C@@H]3CN(S(C)(=O)=O)CCO[C@@H]3C2)o1 | -2.42%
Cc1nc(N2CCOCC2)nc2c1CCN(c1nccs1)CC2 | 7.37%
Cc1ccc(N2CC[C@@H]3O[C@@H](c4ccncn4)C[C@H]3C2)nn1 | 10.8%
CCN1CCC2(CC1)CN(C(C)=O)c1ccc(C)cc12 | 3.98%
CCC1=NN2C(=N)/C(=C/c3cccc(Cl)c3)C(=O)N=C2S1 | -11.8%
Cc1ccccc1Cn1nnc2cc3c(cc2c1=O)OCCO3 | 1.11%
CCC(C)NC(=O)Cn1ncc2c1c(C)nn2CC (stereo unspecified) | 3.24%
CC(C)n1cc(N2CC(C(=O)N3CCc4ccccc4C3)CC2=O)cn1 (stereo unspecified) | -153%
CC(=O)N1CCC(C)(c2cc(C(=O)NCC(C)(C)C)nc(C)n2)CC1 | 6.93%
CC(C)c1nccn1-c1nccnc1C1CCCN1Cc1cccnc1 (stereo unspecified) | 7.77%
Cc1cc(N2CCOC(C)(C(=O)N(C)C)C2)ncn1 (stereo unspecified) | -0.277%
CCC(=O)N1CCC(c2ncc3c(n2)CCNC3)CC1 | -22.5%
Cc1ccccc1-c1cncc(C2CCN(S(=O)(=O)N(C)C)CC2)n1 | 0.0706%
CC1(C(=O)NCc2cc(F)cc(F)c2)CCOCC1 | 4.32%
O=c1c2ccccc2nc2n1C(CSc1cccc(C(F)(F)F)c1)CN2 (stereo unspecified) | 12.9%
CC(C)N(C(=O)Cn1nnnc1CCc1ccccc1)C(C)C | 7.1%

Compound | cytotoxicity at 10 µM
CCc1ccc2c(c1)C(CCNC(=O)Cc1cccc(F)c1)C(=O)N2 (stereo unspecified) | -49.1%
Cc1ccc(-c2noc(CNCC3CN(C)CCO3)n2)cc1F (stereo unspecified) | -1.51%
Cc1nc(CN2CCOC3(CCCC3)C2)oc1C | 4.56%
Cc1cc(N(Cc2ccccn2)C2CC2)n2nc(C(F)(F)F)nc2n1 | -5.83%
COc1ccc(CN(C(=O)C2CCCS2)c2ccncc2)cc1 (stereo unspecified) | 5.57%
COc1ccccc1CNC(=O)COc1ccc2c(c1)OCC2O (stereo unspecified) | -3.75%
C=C(C)CN(CC)C(=O)CN1CCCC1C(=O)N(C)C (stereo unspecified) | 8.52%
CCC(O)CN(c1ccccc1)S(=O)(=O)c1cnc(C)s1 (stereo unspecified) | -45.6%
Cc1noc(C2CCN(Cn3cc(Cl)cn3)CC2)n1 | -11.1%
CC(C(=O)NC1(C#N)CCCCC1)N1CCc2c(ncn2C)C1 (stereo unspecified) | 7.04%
Cc1nnc(CN(C)CC(=O)N2CCCC(C)CC2)n1C (stereo unspecified) | 10.6%
Cc1nc(CN2CCCc3cc(OC(F)(F)F)ccc32)oc1C | 0.889%
O=C(c1ccc(-n2ccnc2)nc1)N1CCN2CCCCC2C1 (stereo unspecified) | -5.95%
Cc1ccc(C2CCCN2S(=O)(=O)N(C)Cc2cnccn2)o1 (stereo unspecified) | 0.78%
CCS(=O)(=O)c1ccc(N2CCC(NC(=O)C3CCCCC3)CC2)cc1 | 12%
CN(Cc1noc(C(C)(C)C)n1)CC1CCN(CCO)CC1 | 7.17%
Cc1cc2n(n1)CC(CNCCNC(=O)c1ccc(F)cc1)CN2 (stereo unspecified) | 6.15%
CC(=O)N1CCc2cc(Cl)cc(Cl)c2C1 | 11.2%
CCC(=O)N(CC)C(c1cccnc1)c1ccc2c(c1)CCO2 (stereo unspecified) | 2.94%
CCCNC(=O)c1cc(Br)cc(S(=O)(=O)N2CCOCC2)c1F | -5.12%
CCOc1ccccc1C(CC(=O)Nc1ccccc1)NC(C)=O (stereo unspecified) | -2.86%
CNS(=O)(=O)c1ccc(CNC(=O)c2cc(-c3ccccn3)no2)cc1 | -11.4%
CCc1cc(N2CCC(NC(=O)CCC3CCCO3)CC2)ncn1 (stereo unspecified) | 8.31%

Compound | cytotoxicity at 10 µM
CC(C)c1ccc(S(=O)(=O)NC2(CC(N)=O)CCC2)cc1 | -2.77%
CCCN(C(=O)CNC1CCc2ncnn2C1)C1=CCCCC1 (stereo unspecified) | 1.76%
O=C(Nc1nccs1)C1CCN(Cc2cccc3c2OCCO3)CC1 | -1.95%
CC(C)c1ncc(Cl)c(C(=O)N2CCN3CCCCC3C2)n1 (stereo unspecified) | 4.77%
O=S(=O)(NCc1ccc(S(=O)(=O)N2CCCC2)s1)c1ccc(Cl)cc1 | -44%
CC(C)c1noc(OCc2cccc(S(=O)(=O)N(C)C)c2)n1 | -45.9%
CN(CCN1CCOC1=O)CC(=O)Nc1ccc(Cl)c(Cl)c1 | -52.4%
Cc1ncc(CN(C)CC(O)c2cccc(C(F)(F)F)c2)s1 (stereo unspecified) | 1.86%
COc1c(CNC2CCCc3ccccc32)c(C)nn1C (stereo unspecified) | -0.808%
COc1ccc(CC(=O)N2CC[C@@H]3CN(C)S(=O)(=O)[C@@H]3CC2)cc1 | 4.33%
COCCN(C)C(=O)c1cc2c(s1)CCN2C(=O)C1CC1 | -7.38%
Cn1nnc2c1C(COCC1CC1)CN(C(=O)C1=CCCC1)C2 (stereo unspecified) | -102%
O=C(C1CCOCC1)N1CC[C@H](O)[C@@H]1Cc1cccnc1 | -104%
COCC(=O)N1CC[C@@H](O)[C@@H]1Cc1ccccc1 | -1.26%
Cc1ocnc1C(=O)N1CCN(CCOc2ccccc2)CC1 | 1.12%
CCc1ncc(CN2CCC(CCc3ccccc3)CC2)cn1 | -175%
CC1CCN(S(=O)(=O)N2C[C@H](c3ccccc3)[C@@H](N)C2)CC1 | -12.1%
CCc1ncc(C(=O)N2CCCN(C3CCCCC3)CC2)cn1 | -5.1%
CCCN1CCN(C(=O)c2ccc(Cl)cn2)[C@H]2CS(=O)(=O)C[C@H]21 | -4.15%
N[C@H]1CN(C(=O)CCc2ccccn2)C[C@@H]1c1ccccc1 | -0.23%
CCOCc1nc2c(c(NC(CC)c3ccncc3)n1)CCNCC2 (stereo unspecified) | -0.0944%
Cc1nn(C)c(C)c1CN(C(=O)c1cc(Cl)c[nH]c1=O)C(C)C | -3.25%
COc1cc(F)ccc1-c1cc(CO)ccn1 | 6.58%

Compound | cytotoxicity at 10 µM
COc1cc(C)ccc1OCc1nc(C(=O)N2CCCC2)co1 | -42.5%
CC(=O)Nc1ccc2nc(-c3nccn3CC(C)(C)CO)ccc2c1 | 3.89%
c1cn(CC2CC2)c(C2CCN(CCC3CCOC3)CC2)n1 (stereo unspecified) | -8.64%
CCCN(Cc1ccc(OC)nc1)Cc1ccccc1OC | -5.85%
O=C(Nc1cccc2c1CCCC2)c1cccc(CN2CC[C@H](O)C2)c1 | -9.32%
c1ccc(COC2CCN(Cc3cc4n(n3)CCCNC4)CC2)nc1 | 2.59%
COC(=O)CC1CCN(C(=O)Nc2ccc(-c3ccn[nH]3)cc2)C1 (stereo unspecified) | 3.57%
CCN1CCN(C2(C(=O)NC3CCCC3)Cc3ccccc3C2)CC1 | -13.8%
Cc1cccc2[nH]c(C3CCCN(Cc4ccccc4C(=O)O)C3)nc12 (stereo unspecified) | 7.28%
C[C@@H]1CN(C(=O)CCCN2CCOCC2)C[C@@]1(O)C1CC1 | 4.39%
Cc1cc(C(=O)N2CCCC3(CN(C)C(=O)O3)C2)c2ccc(F)cc2n1 (stereo unspecified) | 3.05%
Cc1ccsc1CN1CCC(c2cc(C(C)C)n[nH]2)CC1 | 1.13%
O=C(C1CNCCO1)N1CCCC(c2ccccc2)(c2ccccc2)C1 (stereo unspecified) | 12.2%
Cc1nc(-c2cccc(N3CCC(NC4CCOCC4)CC3)c2)cs1 | -10.1%
CCOc1ccccc1C(=O)N1CCCC(O)(CN(C)C)C1 (stereo unspecified) | -1.73%
O=C(O)c1cccnc1CN1CCCCC1CCc1ccccn1 (stereo unspecified) | 7.4%
Cn1ccnc1CN1CCCC(CCc2ccc(F)c(F)c2)C1 (stereo unspecified) | -6.9%
OCCNc1cc(-c2nccnc2N2CCCC2)c2cc[nH]c2n1 | -7.57%
CN(c1ccncn1)C1CC2(CCN(C(=O)CCc3cccs3)C2)C1 (stereo unspecified) | -1.34%
CCc1nc(C2CCCN(C(=O)c3ccccc3O)C2)no1 (stereo unspecified) | -7.39%
O=C(NCC(=O)N1CCCC1)c1nn(-c2ccccc2F)cc1O | 6.53%
O=C(O)c1cccc(S(=O)(=O)N2CCOc3ccccc32)c1 | -5.92%
Cc1cc(C)n(-c2ccc(CNCc3ccc(F)cc3F)cn2)n1 | -12.2%

Compound | cytotoxicity at 10 µM
O=C(CCc1ccco1)N1CCCC(n2cccn2)C1 (stereo unspecified) | -8.8%
CCNc1cc2c(nn1)CCN(C(=O)c1ccsc1)C2 | -13.7%
CN1CCN(c2cc(CNC(=O)Cn3cccn3)ccn2)CC1 | -11.6%
Cc1csc(N2CCCN(C(=O)c3csc(C)n3)CC2)n1 | -3.96%
CCc1noc(C(C)N2CCC(O)CC2)n1 (stereo unspecified) | 0.26%
CCn1ccnc1CN1CCOC(Cn2cccn2)C1 (stereo unspecified) | -14.7%
Cc1ccc(NS(=O)(=O)c2cc3c(c(C(=O)O)c2)OCCO3)cc1C | -15.3%
c1cnnc(NCC2CN(CCN3CCCCC3)CCO2)c1 (stereo unspecified) | -11.9%
CCn1c(C)cc(C(=O)N2CCCC(n3nc(C)nc3C)C2)c1C (stereo unspecified) | -11.4%
Cc1cccc(-c2nc(CN3CCc4c(ncn4C)C3)no2)c1 | -9.42%
Cc1csc(N2CCCN(C(=O)c3c(C)oc(C)c3C)CC2)n1 | 3.75%
Cc1nc(C2CCCN2Cc2ncc(C(C)C)o2)no1 (stereo unspecified) | 4.31%
CC1CCN(S(=O)(=O)NCc2ccccc2Cn2cncn2)CC1 | -2.72%
Cc1cnn(CC2CCCN2Cc2nc3ccccc3nc2C)c1 (stereo unspecified) | -1.35%
CCC(CN1CCN(C)CC1)NC(=O)C1(c2cccc(F)c2)CC1 (stereo unspecified) | 3.54%
CN(C)C(=O)COC1COC2(CCN(CC3CC3)CC2)C1 (stereo unspecified) | -108%
CN(C)C(=O)C1CCN(C2CCN(CC3CC3)CC2)CC1 | 4.55%
Cc1cccc(CN2CCN3C[C@H](Oc4cncnc4)C[C@H]3C2)n1 | -91.9%
CN(C)CCn1c2c(ccc1=O)CC(NC(=O)c1ccsc1)CC2 (stereo unspecified) | 2.15%
